MrgX1 antagonist: antagonists of human MrgX1 receptor; Q96LB2; MRGX1-HEK293 calcium flux, Fluo-4, BAM8-22 antagonism; stronger effect = lower value; B-score at 10 µM; actives 1.3% (n = 310,000);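 active means calcium-response B-score plate-corrected more than 3 library SD below zero, starting fluorescence within 5 deviations, no agonist response on first addition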;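 further: peak minus trough fluorescence over baseline after final BAM8-22 challenge near maximal dose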
Target sequence (Q96LB2 whole entry, looked up): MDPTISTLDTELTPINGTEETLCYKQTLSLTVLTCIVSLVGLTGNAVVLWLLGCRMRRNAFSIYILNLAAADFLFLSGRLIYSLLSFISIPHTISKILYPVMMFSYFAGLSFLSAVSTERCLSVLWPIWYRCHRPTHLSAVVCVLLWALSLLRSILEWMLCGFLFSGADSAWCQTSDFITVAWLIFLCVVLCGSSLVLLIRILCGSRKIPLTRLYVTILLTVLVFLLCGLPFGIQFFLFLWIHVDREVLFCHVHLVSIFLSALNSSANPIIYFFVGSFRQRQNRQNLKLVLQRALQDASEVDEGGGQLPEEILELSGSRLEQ
MrgX1 agonist: human MrgX1 receptor agonism, primary screen; B-score at 10 µM; MrgX1-HEK293 cells, Fluo-4 calcium fluorescence, agonist mode; stronger effect = higher value; Q96LB2; actives 0.44% (n = 310,000);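 active means calcium response B-score plate-corrected fluorescence ratio at least 3 library SD, with starting fluorescence B-score inside 5 SD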
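Material: MrgX1-expressing HEK293 cells; input: 15,000 cells per well; doses: test compound given as first of three sequential additions; schedule: overnight plating before 1 h dye loading; technique: Fluo-4 NW calcium-flux fluorescence, kinetic read; evaluation: baseline-normalised fluorescence change ratio, B-scored; control set: plate-wise positive and negative controls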
MrgX1 allo act: allosterically activates human MrgX1 receptor signaling; Q96LB2; MrgX1-HEK293, Fluo-4 calcium flux, FDSS; stronger effect = higher value; B-score at 10 µM; actives 0.63% (n = 310,000);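 active means plate-corrected calcium response at least 3 library SD above typical, normal starting fluorescence, not activating the receptor alone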;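 further: compound read alongside a low EC10 to EC30 dose of BAM8-22 agonist; peak minus trough fluorescence over baseline measured at the second addition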
RGS4 inh: human RGS4 inhibition; B-score at 10 µM; actives 0.45% (n = 310,000); HEK293 M3R/RGS4 inducible, Fluo-4 calcium flux; stronger effect = higher value; triggered by carbachol at its EC20; AID 463165;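 active means B-score, a plate-corrected calcium signal, over three deviations above library mean, with baseline fluorescence within five deviations of library mean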;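 further: RGS4 expression induced by doxycycline in cells with stable M3 receptor; B-score is computed from the integrated fluorescence ratio over baseline after carbachol; higher B-score means a larger calcium signal and so more RGS4 inhibition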
Target sequence (P49798 whole entry, looked up): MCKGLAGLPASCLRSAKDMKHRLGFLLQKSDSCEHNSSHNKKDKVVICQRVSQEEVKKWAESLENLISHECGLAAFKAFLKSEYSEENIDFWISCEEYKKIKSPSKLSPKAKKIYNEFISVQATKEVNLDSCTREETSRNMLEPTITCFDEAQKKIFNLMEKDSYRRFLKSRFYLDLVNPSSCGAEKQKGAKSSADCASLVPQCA
RGS4 pot: potentiators or activators of RGS4 | AID 463111 | actives 0.92% (n = 310,000) | HEK293 M3R/inducible RGS4, carbachol calcium flux Fluo4; stronger effect = lower value | B-score at 10 µM;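 active means B-score of the integrated calcium signal more than 4 SD below the library mean, with starting fluorescence not abnormally high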;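 further: negative B-score means reduced calcium response which marks RGS4 activation or potentiation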
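test system = HEK293 cells with stable M3R and inducible RGS4 | schedule = recording 10 s baseline at 1 Hz, 100 s post-agonist | technique = Fluo4-AM (2 µM) calcium-flux fluorescence, kinetic read | measure = Agonist-evoked peak-minus-minimum fluorescence over baseline, integrated ratio, B score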
MrgX1 antag conf: confirmation of human MrgX1 receptor antagonists; shares compounds with MrgX1 antagonist; actives 19% (n = 2,300); remaining BAM8-22 calcium response % of control (stronger effect = lower value), % at 10 µM; MrgX1-HEK293, BAM8-22 calcium flux, Fluo-4; stronger effect = lower value; AID 602420;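 active means remaining agonist calcium response no higher than 100% minus 3 SD of agonist-only control wells, with starting fluorescence near control levels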;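 further: agonist BAM8-22 given at a near maximal EC90 to ECmax level; peak minus minimum fluorescence divided by baseline after agonist addition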
HEK293 Ca flux: counter-screen for MrgX1 antagonists: effect in parental HEK293 cells | Fluo-4 calcium fluorescence, FDSS | actives 2% (n = 4,000) | shares compounds with MrgX1 antagonist | fluorescence ratio F(max-min)/F0 at 10 µM;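 active means duplicate-averaged calcium fluorescence ratio at least three times the standard deviation of buffer wells, a nonspecific response in parental cells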
HEK293 Ca counter: MrgX1 allosteric activator counter-screen hit in parental HEK293 cells; shares compounds with MrgX1 antagonist; parental HEK293 calcium flux, Fluo-4 fluorescence ratio; stronger effect = higher value; fluorescence ratio F(max-min)/F0 at 10 µM; actives 0.4% (n = 4,000);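 active means calcium fluorescence ratio, averaged over duplicates, at least 3 SD of the buffer-well ratio, meaning a nonspecific response in receptor-free cells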;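 further: untransfected parental HEK293 lacking MrgX1 used as counterscreen for MrgX1 allosteric activators; fluorescence change taken during the second addition on a kinetic imager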
HEK293 Ca cntr2: MrgX1 activator counter-screen hit in parental HEK293 cells; shares compounds with MrgX1 antagonist; Fluo-4 calcium fluorescence (FDSS); stronger effect = higher value; fluorescence ratio F(max-min)/F0 at 10 µM; actives 8.7% (n = 4,000); AID 624115;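 active means calcium fluorescence ratio at least three times the spread of buffer wells, meaning a non-specific response in parental cells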
Starred values were filed as active, the others as inactive; i = inactive; · = not tested or not shown. Compounds with a hit are over-represented: about 3.5% of the library has one in this group of screens.

SMILES	MrgX1 antagonist	MrgX1 agonist	MrgX1 allo act	RGS4 inh	RGS4 pot	MrgX1 antag conf	HEK293 Ca flux	HEK293 Ca counter	HEK293 Ca cntr2
O=C(NC(=S)Nc1ccccc1N1CCOCC1)c1cccs1	-4.7*	i	i	i	i	i	i	i	i
C1CN(c2nc3nonc3nc2N2C[C@H]3CC[C@H]2C3)CCS1	i	i	i	i	i	·	·	·	·
CCc1ccccc1S(=O)(=O)c1c(C)cc(C)nc1Cl	-5*	i	i	i	i	i	i	i	i
CCSc1nc2cc(OC)c(OC)cc2c(=O)n1CC	-4.8*	i	i	i	i	i	i	i	i
c1ccc(CSc2nnc(Cc3ccccn3)o2)cc1	-7.8*	i	i	i	i	i	i	i	i
CCC1CCCCN1C(=O)N[C@@H](Cc1ccccc1)C(=O)O (stereo partly specified)	-5*	i	i	i	i	i	i	i	i
COC(=O)c1cc2c(ccn2-c2ccc(F)cc2)n1Cc1ccc(C#N)cc1	-4.7*	i	i	i	i	i	i	i	i
O=C(c1cc(COc2cccc3cnccc23)on1)N1CCC(c2ccccc2Cl)C1 (stereo unspecified)	-4.6*	i	i	i	i	i	i	i	i
Cc1ccc(S(=O)(=O)n2nnc3ccccc32)c(C)c1C	-4.8*	i	i	i	i	i	i	i	i
CCCC(=O)Nc1cc(OC)c(NC(=O)NC2CCCCC2)cc1OC	-4.6*	i	i	i	i	i	i	i	i
Cc1c(NC(=O)CSc2ncccn2)c(=O)n(-c2ccccc2)n1C	i	i	i	i	i	·	·	·	·
O=C(NCC(=O)N1CCN(S(=O)(=O)c2ccccc2F)CC1)c1ccc(Br)o1	i	i	i	i	i	·	·	·	·
Cc1cc(C)c(C#N)c(SCCN2CCOCC2)n1	i	i	i	i	i	·	·	·	·
c1ccc(Nc2nc(NCC3CCCO3)c3ccccc3n2)cc1 (stereo unspecified)	-5.1*	i	i	i	i	38%*	i	i	i
C=CCc1c(C)nc2c(C(=O)O)cnn2c1C	-4.6*	i	i	i	i	i	i	i	i
Cc1cccc(C(C)C)c1NC(=O)Cc1ccc(S(=O)(=O)N2CCOCC2)s1	i	i	i	i	i	·	·	·	·
CCOc1ccc(NC(=O)CCS(=O)(=O)c2ccc(C)cc2)cc1	i	i	i	i	i	·	·	·	·
O=C1CCN(S(=O)(=O)c2ccc(Cl)cc2)CCN1	-4.6*	i	i	i	i	84%*	i	i	i
O=c1[nH]c2cc3c(cc2cc1CN(Cc1ccccc1)Cc1nnnn1Cc1ccco1)OCCO3	·	·	·	i	i	·	·	·	·
COCCn1c(C)nnc1SCC(=O)NNC(=O)c1ccc(Br)cc1	·	·	·	i	i	·	·	·	·
O=C(CNC(=O)Cc1ccccc1)NCC(=O)OCC(=O)c1ccc(F)cc1	i	i	i	i	i	·	·	·	·
CCc1ccc(OCCNC(=O)c2ccccc2SCc2ccc(F)cc2)cc1	i	i	i	i	i	·	·	·	·
C(=N\n1cnnc1)/c1ccc2ncccc2c1	-4.7*	i	i	i	i	i	i	i	i
O=C(Cc1ccc2c(c1)OCCO2)c1c(O)cc(O)cc1O	-5.2*	i	i	i	i	71%*	i	i	i
Cc1ccccc1Cn1cc(NC(=O)c2nc3ncccn3n2)cn1	i	i	i	i	i	·	·	·	·
SMILES	MrgX1 antagonist	MrgX1 agonist	MrgX1 allo act	RGS4 inh	RGS4 pot	MrgX1 antag conf	HEK293 Ca flux	HEK293 Ca counter	HEK293 Ca cntr2
CCC(c1nnc(SCC(=O)NC2CCCCC2)n1Cc1ccccc1)N(C)C (stereo unspecified)	i	i	i	i	i	·	·	·	·
COC(=O)c1ccc2[nH]c3c(c2c1)CC(C)CC3 (stereo unspecified)	i	i	i	i	i	·	·	·	·
CCC(CC)NC(=O)Nc1ccc(C)cc1	i	i	i	i	i	·	·	·	·
CCOC(=O)c1cnc(SC)nc1Oc1cccc(NC(=O)c2ccc(Cl)cc2)c1	i	i	i	i	i	·	·	·	·
COc1ccc(NC(=O)CN(Cc2ccccc2)S(C)(=O)=O)c(OC)c1	i	i	i	i	i	·	·	·	·
CCNC(=S)NCc1ccco1	-6.2*	i	i	i	i	i	i	i	i
O=C(CN1CCCCC1)N1CCCc2ccccc21	i	i	i	i	i	·	·	·	·
CSc1ccccc1OCc1cc(C(=O)N2CCC(c3ccncc3)CC2)no1	-6.1*	i	i	i	i	80%*	i	i	i
CCSc1nc2ccccc2n1CCOc1ccccc1	i	i	i	i	i	·	·	·	·
COc1ccc(NC(=O)CN(C)C(=O)CSc2ccc3c(c2)OCCO3)cc1	-5.2*	i	i	i	i	i	i	i	i
CCN(C(=O)COC(=O)CSc1ccc(C)c(C)c1)C1CCS(=O)(=O)C1 (stereo unspecified)	i	i	i	i	i	·	·	·	·
CCOC(=O)C1C(=O)C=C(c2ccc(C)cc2)CC1c1cccc([N+](=O)[O-])c1 (stereo unspecified)	i	i	i	i	i	·	·	·	·
Cc1cccn2c(=O)c(C=O)c(N3CCC4(CC3)OCCO4)nc12	i	i	i	i	i	·	·	·	·
CCOC(=O)c1c(NC(=O)c2c(Br)cnn2CC)sc(C)c1C	-7.1*	i	i	i	i	i	i	i	i
